An excerpt weighted towards active compounds, which were near 3.8% of everything screened.
hERG protect: compounds protecting human hERG from proarrhythmic drug block | hit rate 0.51% among 310,000 | CHO-hERG, FluxOR thallium flux, dofetilide IC70 present | activation (rescue from dofetilide block), less the hit threshold, % at 10 µM;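 active = activation above the mean of controls blocked by dofetilide plus 5 SD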;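 note: thallium influx through hERG after potassium depolarization seen as dye fluorescence rise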
Target sequence (Q12809 whole entry, looked up): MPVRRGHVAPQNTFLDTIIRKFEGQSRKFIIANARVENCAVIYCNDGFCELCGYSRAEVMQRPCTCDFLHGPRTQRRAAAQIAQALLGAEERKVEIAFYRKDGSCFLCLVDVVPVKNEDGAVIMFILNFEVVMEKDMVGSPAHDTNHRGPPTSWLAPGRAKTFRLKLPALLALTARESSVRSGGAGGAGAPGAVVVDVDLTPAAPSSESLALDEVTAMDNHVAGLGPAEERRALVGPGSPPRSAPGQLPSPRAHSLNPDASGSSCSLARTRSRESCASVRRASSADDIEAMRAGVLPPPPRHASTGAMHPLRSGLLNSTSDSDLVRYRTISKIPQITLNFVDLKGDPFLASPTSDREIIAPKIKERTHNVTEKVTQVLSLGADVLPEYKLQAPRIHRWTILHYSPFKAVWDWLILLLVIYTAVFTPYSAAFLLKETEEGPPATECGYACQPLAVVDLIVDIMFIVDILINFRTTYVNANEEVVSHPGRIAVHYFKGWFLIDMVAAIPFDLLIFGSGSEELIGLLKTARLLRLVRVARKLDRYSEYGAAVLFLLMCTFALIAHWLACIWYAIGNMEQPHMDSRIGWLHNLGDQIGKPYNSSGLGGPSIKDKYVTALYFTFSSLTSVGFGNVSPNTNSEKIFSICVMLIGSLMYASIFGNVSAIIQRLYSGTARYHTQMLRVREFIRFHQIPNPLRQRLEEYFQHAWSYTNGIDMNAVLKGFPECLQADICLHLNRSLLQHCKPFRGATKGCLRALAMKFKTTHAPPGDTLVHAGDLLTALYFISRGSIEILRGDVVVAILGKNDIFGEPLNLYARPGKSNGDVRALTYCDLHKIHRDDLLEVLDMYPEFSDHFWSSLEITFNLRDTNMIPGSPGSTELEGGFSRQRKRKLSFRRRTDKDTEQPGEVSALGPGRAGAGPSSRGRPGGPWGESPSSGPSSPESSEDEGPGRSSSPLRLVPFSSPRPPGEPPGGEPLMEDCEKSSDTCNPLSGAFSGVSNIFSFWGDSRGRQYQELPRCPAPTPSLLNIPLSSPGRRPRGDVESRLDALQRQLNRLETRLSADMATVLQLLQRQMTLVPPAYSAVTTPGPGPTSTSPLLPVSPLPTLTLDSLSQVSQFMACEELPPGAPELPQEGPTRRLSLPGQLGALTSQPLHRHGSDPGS
KCNQ1 inh: blocks the human KCNQ1 potassium channel; CHO-K1 KCNQ1, FluxOR thallium flux fluorescence; hits give high values; B-score at 10 µM; hit rate 1.3% among 310,000;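 active = compounds whose thallium flux B-score, printed positive for inhibition, exceeds three library SD while starting fluorescence stays within three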;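 note: channel opened by potassium depolarization with thallium stimulus after 20 min compound exposure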
Kir21 inh: inhibitors of mouse Kir2.1 inward-rectifier potassium channel. P35561. HEK293-Kir2.1, FluxOR thallium flux fluorescence; hits give low values. B-score at 10 µM. hit rate 0.85% among 310,000;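 active = fluorescence ratio B-score at or below minus 3 SD of library scores, with starting-brightness B-score within 2 SD, cut at about -4.2 in these data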;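 note: channel flux triggered by added potassium and thallium sulfate stimulus; B-score of peak minus minimum fluorescence over baseline after thallium stimulus; more negative B-score means stronger Kir2.1 block with less thallium influx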
KCNQ1 pot: potentiators or activators of human KCNQ1 potassium channel | B-score at 10 µM | P51787 | hit rate 0.35% among 310,000 | AID 2648 | CHO-K1 KCNQ1, thallium flux FluxOR fluorescence; hits give high values;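 active = fluorescence ratio B-score, a plate-corrected score, at least three library SD, with initial intensity B-score within 5 SD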
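assay system = CHO-K1 cells stably expressing KCNQ1 | medium = assay buffer, equal DMSO in all wells | timing = 37 °C overnight plating, 90-min dark dye load, 20-min compound pretreatment | measured by = kinetic FluxOR thallium fluorescence, 10-s 1-Hz baseline, 110-s post-stimulus read | measure = fluorescence change relative to baseline, converted to B score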
KCNK9 inh: blocks the human KCNK9 two-pore domain potassium channel; HEK293 KCNK9, FluxOR thallium flux fluorescence; hits give low values; AID 488922; B-score at 10 µM; hit rate 1.2% among 310,000; Q9NPC2;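 active = ratio B-score over 3 SD below the library mean, with starting fluorescence within 5 SD of its mean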;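 note: negative B-score means less thallium flux so channel inhibition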
KCNK3 block: human KCNK3 channel inhibition, primary screen; CHO-KCNK3 thallium flux, FluxOR fluorescence; hits give low values; hit rate 0.84% among 340,000; B-score at 10 µM; O14649;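 active = B-score under library mean minus 4 SD, starting fluorescence ratio at most library mean plus 5 SD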;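 note: more negative B-score means stronger inhibition of thallium flux through KCNK3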
Large screens that a line does not name were inactive.

C(=N\N1CCN(C2c3ccccc3-c3ccccc32)CC1)/c1ccccn1	none
COc1cc(/C=C2\N=C(c3c(-c4ccccc4)noc3C)OC2=O)ccc1OC(C)=O	none
OCCN(Cc1ccccc1)Cc1ccc(C(F)(F)F)cc1	KCNK9 inh -6.87
Cc1ccc(CCNS(=O)(=O)c2ccc3c(c2)NC(=O)C(C)C(=O)N3)cc1 (stereo not drawn)	none
CSc1cccc(NC(=S)NCCCN2CCN(c3ccc(F)cc3)CC2)c1	Kir21 inh -5.8
COc1cc(NC(=O)CN2CCC(C(N)=O)(N3CCCCC3)CC2)c(OC)cc1Cl	none
Cc1ccc(S(=O)(=O)N2CCc3cc4c(cc3C2C)OCCCO4)cc1 (stereo not drawn)	none
CCN(C[C@H]1N[C@@](CC)(C(=O)OC)[C@H]2C(=O)N(C)C(=O)[C@@H]12)S(=O)(=O)c1ccc(C(F)(F)F)cc1	none (no result: hERG protect, KCNQ1 inh, Kir21 inh, KCNQ1 pot, KCNK9 inh)
CCOc1cc(/C=N/NC(=O)CNc2cccc(C)c2)ccc1OC(=O)c1ccccc1	none
CCCCCC(=O)OC(CN1CCCCCC1)CN1CCCC1=O (stereo not drawn)	KCNQ1 inh 10
FCCCOc1ccc(CN2CCN(c3ccccc3F)CC2)cc1	none
CCN(CC)c1ncnc2c1cnn2Cc1ccc(C)cc1	none
O=C(O)CSc1cccc2cccnc12	none
c1csc(-c2nc(N3CCOCC3)c3ccccc3n2)c1	none
Cn1c(-c2ccc(F)cc2)cnc1NCc1ccc(C#N)cc1	none
O=c1c2cc(Cl)ccc2nc(-c2ccccc2)n1O	hERG protect 11, KCNQ1 pot 8
COC(=O)C1CC(O)CN1C(=O)Nc1cccc(C(F)(F)F)c1 (stereo not drawn)	none
CSc1nnc(N2C(=O)C(O)=C(C(=O)c3ccco3)C2c2cccc(Cl)c2)s1 (stereo not drawn)	KCNQ1 inh 9
Cc1cc(=O)oc2cc(OC(C(=O)O)c3ccccc3)ccc12 (stereo not drawn)	hERG protect 6.7
CCN(C(=O)c1ccc(C(C)(C)C)cc1)c1nnc(Cn2nnc3ccccc32)s1	KCNQ1 inh 7
COc1cc(NC(=O)Nc2cccc([N+](=O)[O-])c2)cc(OC)c1	none
Fc1ccc(CNC(=S)NC2CCCCCC2)cc1	none
CN(Cc1ccccc1)C1CCN(Cc2ccccc2[N+](=O)[O-])CC1	hERG protect 9.8
Cc1ccnc(N2C(=O)c3ccccc3C2=O)c1	none
CCOC(=O)C(CSCC(=O)c1ccc(Cl)cc1)NC(=O)OC(C)(C)C (stereo not drawn)	Kir21 inh -5.7
Cc1ccc(S(=O)(=O)O/N=C2\CCCc3ccccc32)cc1	none
COc1ccc(-c2c[n+]3c4n2CCCCC4=C(c2ccc(Br)cc2)C3)cc1	KCNQ1 inh 11
CCc1ccc2c(CN3CCN(Cc4ccccc4)CC3)cc(=O)oc2c1	Kir21 inh -5.2
CCCn1cc(SCC(=O)NCc2ccco2)c2ccccc21	Kir21 inh -5.2
Cn1ccnc1Sc1cc(NCCCO)c([N+](=O)[O-])c2nonc12	KCNQ1 inh 6
CC[n+]1c(/C=C2\C=C(C)CC(C)(C)C2)sc2ccccc21	KCNQ1 inh 7
O=C(CSc1nc2ccccc2c(=O)n1Cc1ccco1)NCc1ccccc1	none
CCCCCCc1cc2cc(C(=O)Nc3ccccc3OC)c(=O)oc2cc1O	none
O=S1(=O)C[C@H]2NC(=S)N(c3ccccc3)[C@H]2C1	none
COCCCN(C(=O)c1cc(Cl)nc2ccccc12)c1c(N)n(Cc2ccccc2)c(=O)[nH]c1=O	none (no result: hERG protect, KCNQ1 inh, Kir21 inh, KCNQ1 pot, KCNK9 inh)
CCOC(=O)[C@H]1[C@H]2COc3ccc(Br)cc3[C@@H]2N2C(=O)N(c3ccccc3)C(=O)[C@@]12C	none (no result: hERG protect, KCNQ1 inh, Kir21 inh, KCNQ1 pot, KCNK9 inh)
CCC(C(=O)OCC(=O)NC(=O)c1ccccc1OC)c1ccccc1 (stereo not drawn)	Kir21 inh -8.06
Cc1cccc2sc(NS(=O)(=O)c3ccccc3)nc12	KCNQ1 inh 6
Cn1nc(C(F)(F)F)c2cc(C(=O)Nc3ccc(F)cc3F)sc21	KCNK9 inh -7.2
CCOC(=O)Cn1c(COc2ccccc2OC)[n+](C)c2ccccc21	none
COC(=O)c1ccc(CNC(=O)c2ccc(NS(=O)(=O)c3ccc4[nH]c(=O)[nH]c4c3)cc2)cc1	none
O=C(Nc1ccccc1N1CCCCC1)c1ccc([N+](=O)[O-])o1	none (no result: hERG protect, KCNQ1 inh, Kir21 inh, KCNQ1 pot, KCNK9 inh)
COc1c(-c2ccc([N+](=O)[O-])cc2[N+](=O)[O-])c(=O)n(C)c(=O)n1C	none
O=S1(=O)C=C(Oc2ccc(F)cc2)c2ccccc21	none
CCCN(CCC)C(=O)CCS(=O)(=O)c1cccc2nsnc12	Kir21 inh -4.5
COc1ccccc1OS(=O)(=O)c1ccc(NC(C)=O)cc1	none
CCOC(=O)c1sc(=S)n(C)c1NC(=O)c1ccc(C(C)(C)C)cc1	KCNQ1 inh 11
Nc1ccc(S(=O)(=O)N2CCCc3ccccc32)cc1	Kir21 inh -5.7
CC(=O)/C=C1/C(=O)Nc2ccccc21	Kir21 inh -5.22
O=[N+]([O-])c1ccccc1NC1CCN(Cc2ccccc2)CC1	Kir21 inh -7.04
O=Cc1c(N2CCN(CCO)CC2)nc2ccccn2c1=O	KCNQ1 inh 13
CCCc1nc2ccccc2c(C(=O)OCC(=O)N2CCc3ccccc32)c1CC	KCNK9 inh -6.6
C=CCOC(=O)C1=C(C)N=C2SCCC(=O)N2C1c1ccc(OC(=O)c2ccco2)cc1 (stereo not drawn)	Kir21 inh -5.04
COc1ccc(CCNc2oc(COc3ccc(Br)cc3)nc2C#N)cc1OC	KCNK9 inh -8.1, KCNK3 block -12
Cc1nn(CSc2c(F)c(F)c(F)c(F)c2F)c(C)c1[N+](=O)[O-]	none (no result: hERG protect, KCNQ1 inh, Kir21 inh, KCNQ1 pot, KCNK9 inh)
COc1ccc(C2CC(c3cccs3)=NN2C(=O)CSc2nc3c(cnn3-c3ccccc3)c(=O)[nH]2)cc1 (stereo not drawn)	KCNQ1 inh 6
CC(=O)Nc1cccc(OCC(O)Cn2cnc3ccccc32)c1 (stereo not drawn)	none
COc1ccccc1N(Cc1ccccc1)S(=O)(=O)c1cccc(C(=O)Nc2ccc(C)cn2)c1	KCNQ1 inh 6
CCOc1ccc(CNCCc2ccc(S(N)(=O)=O)cc2)cc1	none
CCOCCCn1c(SCC(=O)Nc2cc(C(C)(C)C)nn2-c2ccccc2)nc2ccccc2c1=O	KCNK9 inh -7.26

Source: PubChem (Johns Hopkins Ion Channel Center)
